Results taken from article PMC10620946 (Journal of medicinal chemistry, 2021).
Each block holds one molecule with its values, some of them ahead of it.

Tests used:
[1] = target: T1, human RNase L (H-RNase L) (Homo sapiens, UniProt Q05823); assay: FRET based enzyme assay of RNA substrate cleavage, H-RNase L; type: biochemical; details: for IC50 against RNase L, in words: in vitro
T1 sequence (Q05823 1-741): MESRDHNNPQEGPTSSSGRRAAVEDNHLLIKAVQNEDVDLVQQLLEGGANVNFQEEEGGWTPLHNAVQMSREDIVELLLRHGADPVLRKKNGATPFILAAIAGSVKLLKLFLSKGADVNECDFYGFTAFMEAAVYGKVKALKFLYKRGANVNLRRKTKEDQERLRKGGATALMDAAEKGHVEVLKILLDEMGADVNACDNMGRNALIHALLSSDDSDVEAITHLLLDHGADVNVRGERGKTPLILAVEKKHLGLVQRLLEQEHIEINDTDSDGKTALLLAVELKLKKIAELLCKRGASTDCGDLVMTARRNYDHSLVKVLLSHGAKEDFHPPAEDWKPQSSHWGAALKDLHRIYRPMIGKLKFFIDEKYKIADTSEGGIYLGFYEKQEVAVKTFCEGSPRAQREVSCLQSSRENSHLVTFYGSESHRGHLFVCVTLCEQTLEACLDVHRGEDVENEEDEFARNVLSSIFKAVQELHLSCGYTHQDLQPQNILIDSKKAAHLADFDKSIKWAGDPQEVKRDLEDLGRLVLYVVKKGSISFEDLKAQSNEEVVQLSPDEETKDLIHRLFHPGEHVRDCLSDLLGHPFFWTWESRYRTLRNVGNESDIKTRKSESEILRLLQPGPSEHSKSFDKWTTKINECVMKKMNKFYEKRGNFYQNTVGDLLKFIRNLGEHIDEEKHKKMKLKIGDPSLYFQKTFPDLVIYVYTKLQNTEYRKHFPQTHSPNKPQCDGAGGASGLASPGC

[2] = target: porcine RNase L (P-RNase L) (Sus scrofa, UniProt A5H025); assay: FRET based enzyme assay of RNA substrate cleavage, P-RNase L; type: biochemical
P-RNase L21-732 = assay: STD-NMR binding; set-up: species or system porcine; details: for STD-NMR signal (binding to P-RNase L): 10 μM P-RNase L21-732, 400 μM fragment; for STD-NMR binding to RNase L dimer: 2-5A in molar excess to RNase L; for STD-NMR binding with ATP/MgCl2: ATP/MgCl2 or mixture of 2-5A and ATP/MgCl2 in molar excess to RNase L; for STD-NMR binding to monomeric RNase L: absence of 2-5A
H-RNase L = target: T2, H-RNase L (Homo sapiens, UniProt Q05823); assay: RNase L mediated rRNA cleavage in intact A549 cells; type: cell-based; details: 3-100 μM inhibitor, 4 h, then 20 μM trimeric 2-5A 2 h
T2 sequence (Q05823 1-741): T1 sequence (Q05823 1-741)

P-RNase L = assay: RNase L oligomerization assay; type: biochemical, porcine; details: 40 μM compound, 2-5A up to 2 μM
In short: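 Full-length porcine RNase L (0.8 μM) with 5 mM MgCl₂, preincubated ±test compound 15 min on ice. 2-5A then added for a further 15 min on ice. Cross-linked with DMS (120 mg/mL stock in 0.4 M triethanolamine-HCl, pH 8.5) 1 h at room temperature. Denatured in SDS/β-mercaptoethanol loading buffer at 95 °C for 5 min. Resolved by 4-12% gradient SDS-PAGE with Coomassie G-250 stain and imaged.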

RNase L [3] = details: cited from earlier work
RNase L [4] = details: cited from earlier work; remark: listed apart in the source

- inhibition of H-RNase L in vitro [1]: not active
- inhibition of P-RNase L in vitro [2]: not active
Structure (SMILES): O=c1c(O)c(-c2ccc(O)cc2O)oc2cc(O)cc(O)c12 [morin]

Structure (SMILES): CCCCOC(=O)c1ccc(O)cc1 [AC40357]
- inhibition of H-RNase L in vitro [1]: inhibited
- IC50 against RNase L, in words [1]: low millimolar
- STD-NMR signal (binding to P-RNase L) (P-RNase L21-732): positive
- inhibition of P-RNase L in vitro [2]: inhibited only H-RNase L

Structure (SMILES): O=C(CCc1ccc(O)cc1)c1c(O)cc(O)cc1O [phloretin]
- inhibition of H-RNase L in vitro [1]: inhibited

Structure (SMILES): O=c1c(O[C@@H]2O[C@H](CO)[C@H](O)[C@H](O)[C@H]2O)c(-c2ccc(O)c(O)c2)oc2cc(O)cc(O)c12 [hyperoside]
- inhibition of H-RNase L in vitro [1]: inhibited
- effect of 2-5A concentration on potency against H-RNase L ([1]; 2-5A 1, 5 and 20 nM): does not seem to have an effect
- IC50 against RNase L, in words [1]: single-digit micromolar
- STD-NMR binding to RNase L dimer (P-RNase L21-732): positive STD signal
- STD-NMR binding with ATP/MgCl2 (P-RNase L21-732): remained positive
- STD-NMR binding to monomeric RNase L (P-RNase L21-732): directly interacts
- inhibition of P-RNase L in vitro [2]: inhibited
- effect of 2-5A concentration on potency against P-RNase L ([2]; 2-5A 1, 5 and 20 nM): does not seem to have an effect
- inhibitory activity against RNase L in intact cells (rRNA cleavage) (H-RNase L): did not show any inhibitory activity
- suppression of 2-5A induced RNase L dimerization (cross-linking) (P-RNase L): did not suppress

- STD-NMR signal (binding to P-RNase L) (P-RNase L21-732): positive
Structure (SMILES): Cc1cc(C(=O)O)cc(Cl)n1 [RF03759]

Structure (SMILES): O=C(O)c1cc(O)c(O)c(O)c1Oc1cc2c(=O)oc3c(O)c(O)cc4c(=O)oc(c1O)c2c34 [VAL, valoneic acid dilactone]
- EC50 for RNase L in intact cells, in words (RNase L [3]): micromolar range
- inhibition activity on RNase L in vitro, in words (RNase L [4]): nanomolar

- inhibition of H-RNase L in vitro [1]: inhibited
- STD-NMR binding to RNase L dimer (P-RNase L21-732): positive STD signal
- STD-NMR binding with ATP/MgCl2 (P-RNase L21-732): remained positive
- STD-NMR binding to monomeric RNase L (P-RNase L21-732): directly interacts
- inhibition of P-RNase L in vitro [2]: inhibited
Structure (SMILES): O=c1c(O)c(-c2cc(O)c(O)c(O)c2)oc2cc(O)cc(O)c12 [myricetin]
- inhibitory activity against RNase L in intact cells (rRNA cleavage) (H-RNase L): identical inhibitory activity to that of VAL

Structure (SMILES): O=c1cc(-c2ccc(O)cc2)oc2c([C@@H]3O[C@H](CO)[C@@H](O)[C@H](O)[C@H]3O)c(O)cc(O)c12 [vitexin]
- STD-NMR signal (binding to P-RNase L) (P-RNase L21-732): directly binds
- inhibitory activity against RNase L in intact cells (rRNA cleavage) (H-RNase L): did not show any inhibitory activity

- STD-NMR signal (binding to P-RNase L) (P-RNase L21-732): positive
Structure (SMILES): O=C(O)c1ccc(Cl)nc1Cl [AC39661]

- STD-NMR signal (binding to P-RNase L) (P-RNase L21-732): positive
Structure (SMILES): C[S+]([O-])c1sc(Cl)c2c1C(=O)CCC2 (centres unmarked) [KM05073]

Structure (SMILES): CCN(CC)CCNC(=O)c1c(C)[nH]c(/C=C2\C(=O)Nc3ccc(F)cc32)c1C [sunitinib]
- IC50 against RNase L in vitro, in words (RNase L [4]): micromolar range

- STD-NMR signal (binding to P-RNase L) (P-RNase L21-732): positive
Structure (SMILES): Oc1ccc(Sc2ccc(O)cc2)cc1 [BTB10184]
